The source made the active and inactive calls. No cut-off for these calls is given here.
Columns and labels:
[1] = molecular target: Nuclear factor NF-kappa-B complex (Homo sapiens) (UniProt Q00653+P19838+Q04206); assay: Inhibition of TNF-alpha-induced NF-kappaB activity in HEK293 cells after 6 hrs by luciferase reporter gene assay; format: cell-based
Aromatase [2] = molecular target: T1, Aromatase (Homo sapiens, UniProt P11511); assay: Inhibition of aromatase (unknown origin) using dibenzylfluorescein substrate at 50 uM after 24 hrs by fluorescence assay
T1 sequence (P11511 whole entry): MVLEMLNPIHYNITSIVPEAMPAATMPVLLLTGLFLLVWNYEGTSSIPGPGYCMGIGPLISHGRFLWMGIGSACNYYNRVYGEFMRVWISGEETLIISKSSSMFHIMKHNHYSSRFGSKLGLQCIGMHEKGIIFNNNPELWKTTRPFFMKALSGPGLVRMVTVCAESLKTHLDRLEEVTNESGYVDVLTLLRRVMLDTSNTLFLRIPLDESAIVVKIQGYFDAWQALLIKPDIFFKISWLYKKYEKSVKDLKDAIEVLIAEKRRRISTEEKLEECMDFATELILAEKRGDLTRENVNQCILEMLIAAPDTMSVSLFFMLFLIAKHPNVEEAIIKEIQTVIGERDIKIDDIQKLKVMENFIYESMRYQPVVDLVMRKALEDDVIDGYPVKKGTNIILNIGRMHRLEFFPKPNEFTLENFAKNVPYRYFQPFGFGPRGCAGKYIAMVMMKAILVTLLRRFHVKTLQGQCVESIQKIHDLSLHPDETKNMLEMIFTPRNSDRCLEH

[3] = molecular target: Beta-secretase 1 (Homo sapiens) (UniProt P56817); assay: Inhibition of BACE1 (unknown origin) assessed as proteolytic cleavage of amyloid precursor protein after 16 hrs at < 100 uM by chemiluminescence assay
Beta-secretase 1 (Homo sapiens), sequence (P56817 whole entry): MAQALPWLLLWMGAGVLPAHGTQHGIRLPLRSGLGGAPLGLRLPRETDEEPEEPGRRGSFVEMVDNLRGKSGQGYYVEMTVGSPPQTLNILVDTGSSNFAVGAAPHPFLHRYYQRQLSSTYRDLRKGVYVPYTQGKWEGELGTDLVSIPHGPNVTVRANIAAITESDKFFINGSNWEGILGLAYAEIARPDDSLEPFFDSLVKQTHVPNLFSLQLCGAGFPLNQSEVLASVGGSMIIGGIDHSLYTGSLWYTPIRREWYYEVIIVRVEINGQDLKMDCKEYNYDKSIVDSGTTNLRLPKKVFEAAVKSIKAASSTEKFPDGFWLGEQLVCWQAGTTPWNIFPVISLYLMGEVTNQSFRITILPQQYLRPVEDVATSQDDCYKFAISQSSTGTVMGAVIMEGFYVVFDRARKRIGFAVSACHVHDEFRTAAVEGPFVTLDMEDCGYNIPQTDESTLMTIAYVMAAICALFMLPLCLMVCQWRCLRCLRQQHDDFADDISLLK

[4] = molecular target: T2, Nitric oxide synthase, inducible (Mus musculus) (UniProt P29477); assay: Inhibition of LPS-induced iNOS activity in mouse RAW264.7 cells after 24 hrs; format: cell-based
T2 sequence (whole entry): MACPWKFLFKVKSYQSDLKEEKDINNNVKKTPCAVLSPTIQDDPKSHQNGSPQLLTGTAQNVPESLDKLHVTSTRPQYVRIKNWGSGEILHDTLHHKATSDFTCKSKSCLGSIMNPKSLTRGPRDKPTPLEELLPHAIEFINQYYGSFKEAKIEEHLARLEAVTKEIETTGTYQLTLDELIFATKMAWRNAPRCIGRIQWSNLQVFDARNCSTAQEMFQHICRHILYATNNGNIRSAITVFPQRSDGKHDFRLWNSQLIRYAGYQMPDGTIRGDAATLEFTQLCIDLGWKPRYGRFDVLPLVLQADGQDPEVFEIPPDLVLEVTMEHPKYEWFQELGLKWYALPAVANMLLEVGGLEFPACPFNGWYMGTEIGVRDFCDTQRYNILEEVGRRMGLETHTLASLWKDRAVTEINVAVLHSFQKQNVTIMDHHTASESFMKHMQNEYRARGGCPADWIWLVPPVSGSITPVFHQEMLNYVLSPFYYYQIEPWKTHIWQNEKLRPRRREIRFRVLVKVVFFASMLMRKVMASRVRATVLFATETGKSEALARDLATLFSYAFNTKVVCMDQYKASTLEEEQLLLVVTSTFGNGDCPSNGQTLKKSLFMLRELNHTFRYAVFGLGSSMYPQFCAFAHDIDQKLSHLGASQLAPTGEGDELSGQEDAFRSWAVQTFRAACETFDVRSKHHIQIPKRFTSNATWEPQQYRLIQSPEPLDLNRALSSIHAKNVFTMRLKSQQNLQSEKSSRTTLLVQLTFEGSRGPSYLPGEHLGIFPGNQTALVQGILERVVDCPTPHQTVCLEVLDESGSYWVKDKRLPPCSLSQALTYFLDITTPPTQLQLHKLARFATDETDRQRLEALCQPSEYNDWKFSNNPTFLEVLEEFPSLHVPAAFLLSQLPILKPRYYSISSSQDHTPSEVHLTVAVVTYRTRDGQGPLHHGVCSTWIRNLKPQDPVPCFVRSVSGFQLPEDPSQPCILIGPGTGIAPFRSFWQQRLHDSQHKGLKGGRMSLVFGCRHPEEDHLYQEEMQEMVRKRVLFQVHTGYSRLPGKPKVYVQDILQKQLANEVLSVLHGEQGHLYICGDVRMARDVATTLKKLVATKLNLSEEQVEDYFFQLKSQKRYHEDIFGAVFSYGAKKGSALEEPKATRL

Aromatase [5] = molecular target: T1, Aromatase; assay: Inhibition of aromatase (unknown origin) using dibenzylfluorescein substrate after 24 hrs by fluorescence assay
[6] = molecular target: NAD(P)H dehydrogenase [quinone] 1 (Mus musculus) (UniProt Q64669); assay: Induction of quinone reductase 1 in mouse Hepa-1c1c7 cells after 48 hrs by MTT assay; format: cell-based
NAD(P)H dehydrogenase [quinone] 1 (Mus musculus), sequence (Q64669 whole entry): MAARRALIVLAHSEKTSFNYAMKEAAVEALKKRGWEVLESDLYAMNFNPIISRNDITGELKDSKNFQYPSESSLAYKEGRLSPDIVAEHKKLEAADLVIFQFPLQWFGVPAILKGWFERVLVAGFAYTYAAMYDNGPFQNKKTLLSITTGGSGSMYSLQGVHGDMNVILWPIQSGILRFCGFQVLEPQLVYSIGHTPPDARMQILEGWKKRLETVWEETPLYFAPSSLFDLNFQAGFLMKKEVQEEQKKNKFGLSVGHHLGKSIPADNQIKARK
In short: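 QR1 induction measured in cultured murine Hepa 1c1c7 hepatoma cells. Potency is expressed as the CD value, the test-compound concentration needed to double QR1 enzymatic activity.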

Nuclear factor NF-kappa-B complex (Homo sapiens), sequence (P19838 whole entry, looked up): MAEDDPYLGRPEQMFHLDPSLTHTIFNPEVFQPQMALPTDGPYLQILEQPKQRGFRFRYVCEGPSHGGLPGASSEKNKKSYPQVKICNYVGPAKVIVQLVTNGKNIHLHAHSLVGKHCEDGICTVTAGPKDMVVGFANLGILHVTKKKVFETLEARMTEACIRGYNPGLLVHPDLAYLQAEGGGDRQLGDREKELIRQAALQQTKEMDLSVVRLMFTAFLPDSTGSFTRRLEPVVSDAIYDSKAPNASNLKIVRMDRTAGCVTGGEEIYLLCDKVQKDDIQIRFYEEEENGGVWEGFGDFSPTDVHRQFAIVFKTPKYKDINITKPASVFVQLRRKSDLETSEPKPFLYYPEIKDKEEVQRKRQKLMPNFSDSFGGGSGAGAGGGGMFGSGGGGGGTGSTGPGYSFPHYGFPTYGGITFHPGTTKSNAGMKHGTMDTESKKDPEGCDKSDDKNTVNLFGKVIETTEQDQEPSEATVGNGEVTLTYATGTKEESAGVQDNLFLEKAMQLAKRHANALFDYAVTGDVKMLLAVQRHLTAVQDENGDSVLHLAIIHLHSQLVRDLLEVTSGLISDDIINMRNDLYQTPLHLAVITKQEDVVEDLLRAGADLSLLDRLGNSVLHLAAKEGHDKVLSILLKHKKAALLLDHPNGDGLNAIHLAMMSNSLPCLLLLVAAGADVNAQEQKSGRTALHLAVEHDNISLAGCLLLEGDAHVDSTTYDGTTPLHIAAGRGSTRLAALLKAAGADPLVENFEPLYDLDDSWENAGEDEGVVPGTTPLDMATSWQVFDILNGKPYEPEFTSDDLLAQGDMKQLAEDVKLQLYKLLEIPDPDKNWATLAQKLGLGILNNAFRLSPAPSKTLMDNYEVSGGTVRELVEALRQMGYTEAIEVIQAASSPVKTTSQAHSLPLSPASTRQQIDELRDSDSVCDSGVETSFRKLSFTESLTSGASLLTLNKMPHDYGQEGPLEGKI
Nuclear factor NF-kappa-B complex (Homo sapiens), sequence (Q00653 whole entry, looked up): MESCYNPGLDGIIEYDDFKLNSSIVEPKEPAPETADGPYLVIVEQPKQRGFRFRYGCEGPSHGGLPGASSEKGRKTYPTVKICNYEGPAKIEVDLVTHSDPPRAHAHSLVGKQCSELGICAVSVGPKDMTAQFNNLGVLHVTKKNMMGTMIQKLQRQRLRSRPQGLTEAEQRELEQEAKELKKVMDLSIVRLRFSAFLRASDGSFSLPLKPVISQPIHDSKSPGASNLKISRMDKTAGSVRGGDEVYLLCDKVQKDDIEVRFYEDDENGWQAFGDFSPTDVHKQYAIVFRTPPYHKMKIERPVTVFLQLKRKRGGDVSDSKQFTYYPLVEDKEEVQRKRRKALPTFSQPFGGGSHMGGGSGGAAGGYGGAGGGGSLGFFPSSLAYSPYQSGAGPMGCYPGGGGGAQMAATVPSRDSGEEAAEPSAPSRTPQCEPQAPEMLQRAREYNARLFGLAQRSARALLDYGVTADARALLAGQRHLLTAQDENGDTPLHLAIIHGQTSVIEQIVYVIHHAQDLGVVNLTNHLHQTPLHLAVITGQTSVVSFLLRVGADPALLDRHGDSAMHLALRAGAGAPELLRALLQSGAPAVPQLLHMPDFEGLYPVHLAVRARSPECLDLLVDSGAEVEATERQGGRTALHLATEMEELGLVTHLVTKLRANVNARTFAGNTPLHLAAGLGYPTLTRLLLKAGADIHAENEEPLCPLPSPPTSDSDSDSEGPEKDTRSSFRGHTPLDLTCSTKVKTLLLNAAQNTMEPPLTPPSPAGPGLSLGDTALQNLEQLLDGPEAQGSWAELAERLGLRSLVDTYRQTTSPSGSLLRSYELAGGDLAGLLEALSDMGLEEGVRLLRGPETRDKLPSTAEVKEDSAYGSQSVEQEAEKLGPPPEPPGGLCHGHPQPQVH
Nuclear factor NF-kappa-B complex (Homo sapiens), sequence (Q04206 whole entry, looked up): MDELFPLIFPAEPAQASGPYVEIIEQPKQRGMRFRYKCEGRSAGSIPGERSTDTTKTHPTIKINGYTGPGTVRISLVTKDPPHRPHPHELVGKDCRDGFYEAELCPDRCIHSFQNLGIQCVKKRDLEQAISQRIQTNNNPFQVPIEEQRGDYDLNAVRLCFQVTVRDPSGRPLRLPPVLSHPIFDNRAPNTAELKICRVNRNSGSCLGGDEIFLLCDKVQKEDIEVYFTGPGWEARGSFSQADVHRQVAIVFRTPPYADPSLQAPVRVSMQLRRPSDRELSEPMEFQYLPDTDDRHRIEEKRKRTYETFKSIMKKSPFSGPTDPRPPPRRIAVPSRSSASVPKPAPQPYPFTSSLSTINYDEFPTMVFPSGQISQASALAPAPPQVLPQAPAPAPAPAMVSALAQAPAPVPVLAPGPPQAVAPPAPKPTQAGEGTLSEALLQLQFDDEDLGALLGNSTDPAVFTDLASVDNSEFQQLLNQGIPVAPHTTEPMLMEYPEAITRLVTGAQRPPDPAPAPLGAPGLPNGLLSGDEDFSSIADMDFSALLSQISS

ED50 [1] [µM]	inhibition at 50 µM (Aromatase [2]) [%]	inhibition [3]	inhibition [4]	IC50 (Aromatase [5]) [µM]	CD [6] [µM]	Compound
> 50	< 50	inactive	inactive			CC1=C(O)C(=O)C[C@@]2(C)[C@H]1CC[C@@]1(CO)c3cnccc3C(=O)C[C@@H]12
> 50		inactive	inactive	34.4	11.2	CC1=C(O)C(=O)C[C@]2(C)[C@H]3CCc4cocc4[C@]3(CO)CCC12O (some centres not stated)
> 50	< 50	inactive	inactive			C[C@]12CC(=O)OC[C@@](C)(C(=O)O)[C@@H]1CC[C@@]1(CO)c3cocc3CC[C@@H]12
> 50	< 50	inactive	inactive			CC1=C(O)C(=O)C[C@@]2(C)[C@H]1CC[C@@]1(CO)c3cocc3CC[C@@H]12

Source: ChEMBL document CHEMBL3351822, “Spongiapyridine and related spongians isolated from an Indonesian Spongia sp” (J Nat Prod, 2014)
